Assay results from the RNAGym collection of RNA variant scans (doi:10.1101/gad.245936.114).
Fewer inactive variants are shown than the library holds.

B1: tRNA (parent)
chain: CUCUCGGUAGCCAAGUUGGUUUAAGGCGCAAGACUUUAAUUUAUCACUACGAAAUCUUGAGAUCGGGCGUUCGACUCGCCCCCGGGAGAUUUUUUCCUCGAGCAA

Variants of: B1
Experiment: nonsense suppression (GFP-seq) (ratio to wild type); higher = more function; SUP4oc tRNA, yeast GFP reporter sort-seq
Procedure, shortened: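 Yeast carrying genome-integrated SUP4oc tRNA variants from a library with ~3% random mutations were grown in raffinose/galactose medium with 80 mg/L adenine. Each strain also carried a galactose-driven GFP ochre reporter and RFP. Cells were sorted into GFP/RFP bins, and each bin was Illumina-sequenced (phred ≥30). Nonsense suppression (GFPSEQ) is the bin median GFP/RFP, weighted by each variant's estimated cell share per bin, relative to wild-type SUP4oc; variants needed ≥100 reads and ≥30 cells.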

Variant	nonsense suppression
CUCUCGGUAGUCAAGUUGGUUUAAGGCGCAAGGCUUUAAUUUAUCACUACGAAAUCUUGAGAUCGGGCGUUCGCCUCGCCCCAGGGAGAUUUUUUCCUCGAGCAA [C11U A33G A74C C83A]	≤ 0.026
CUCUCGGUAGAUAAGUUGGUUUAAGGCGCAAGACUUUAAUUUAUCACUACGAAAUCUUAAGAUCGGGCGUACGACUCGCCCCCGGGAGAUUUUUUCCUCGAGCAA [C11A C12U G59A U71A]	≤ 0.026
CUCUCGGUAGACAAGUUGGUUUAAGGCGCAAGACUUUAAUUUAUCACUACGAACUCUUAAGAUCGGGCGUCCGACUCGCACCCGGGACAUUUUUUCCUCGAGCAA [C11A A54C G59A U71C C80A G88C]	≤ 0.026
CUCUCGGUAGACAAGUUGGUUUAACGCGCAAGACUUUAAUUUAUCACUACGAAAUCUUGACAUCGGGCGUUCGACUCGCCCCCGGGAGAUUUUUUCCUCGAGCAA [C11A G25C G61C]	≤ 0.026
CUCUCGGUAGUCAAGUUGGUUUAGGCCGCAAGACUUUAAUUUAUCACUACGAAAUCUUGAGAUCGGGCGUACGACUCGCCCCCGGGAGAUUUUUUCCUCGAGCAA [C11U A24G G26C U71A]	≤ 0.026
CUCUCGGUAGGCAAGGUGGUUUAAGGCGCAAGACUUUAAUUUAUCACUACGAAAUCUAGAAAUCGGCCGUUCGACUCGCCCCCGGGAGAUUUUUUCCUCGAGCAA [C11G U16G U58A G61A G67C]	≤ 0.026
CUCUCGGUAGGCAAGUUGGUUUAAGGCGCAAGACUUUAAUUUAUCACUACGAAAUCUUGAGAUCGGGCGUUGGACUCGCCCCCGGGAGAUUUUUUCCUCGAGCAA [C11G C72G]	≤ 0.026
CUCUCGGUAGUCAAGUUGGUUUAAGGCGCAAGACUUUAAUUUAUCACUACGAAAUCUUGAGGACGGGCGUUCGACUCGCCCCCGGGAGAUUUUUUCCUCGAGCAA [C11U A62G U63A]	≤ 0.026
CUCUCGGUAGGCAAGUUGGUUUAAGGCGCAAGACCUUAAUUUAUCACUACGAAAUCUUGAGAUCGGGCGUUCGUCUCGCCCACGGGAGAUUUUUUCCUCGAGCAA [C11G U35C A74U C82A]	≤ 0.026
CUCUCGGUAGACAAGUUGGUUUAAGGCGCAAGACUUUAAUUUAUCACUACGAAAUCUUGAGAUCGGGCGUCCGACUCGCCCCCGGGAGGUUUUUUCCUCGAGCAA [C11A U71C A89G]	≤ 0.026
CUCUCGGUAGGCAAGUUGGUUUAAGGCGCAAGACUUUAAUUUAUCACUACGAAAUGUUGAGAUCGGGCGUUCGACUCGCCCCCUGGAGAUUUUUUCCUCGAGCAA [C11G C56G G84U]	≤ 0.026
CUCUCGGUAGGCAAGGUGGUUUAAGGCGCAAGACUUUAAUUUAUCACUACGAAAUCUUGAGAUCGAGCGUUCGACUCGCCCCCGGGAGAUUUUUUCCUCGAGCAA [C11G U16G G66A]	≤ 0.026
CUCUCGGUAGACAAGUUGGUUUAAGGCGCAAGACUUUAAUUUAUCACUACGAAAUCUUGAGAUCGGGCGUACGACUCGCCCCCGGGAGAUUUUUUCCUCGAGCAA [C11A U71A]	≤ 0.026
CUCUCGGUAGACAAGUUGGUUUAAGGCGCAAGACUUUAAUUUAUCACUACGAAAUCUUGAGAUCGGGCGUCCGACUCGCCCCCGGGAGAUUUUUUCCUCGAGCAA [C11A U71C]	≤ 0.026
CUCUCGGUAGACAAGUUGGUUUAAGGCGCAAGACUUUAAUUUAUCACUACGAAAUCUUGAGAGCGGGCGUUCGACUCGCCCCCGGGAGAUUUUUUCCUCGAGCAA [C11A U63G]	≤ 0.026
CUCUCGGUAGGCAAGUCGGUCUAAGGCGCAAGACUUUAAUUUAUCACUACGAAAUCUUGAGACCGGGCGUUCGACUCGCCCCCGGGAGAUUUUUUCCUCGAGCAA [C11G U17C U21C U63C]	≤ 0.026
CUCUCGGUAGGCAAGUUGGUUUAAGGCGCAAGACUUUAAUUUAUCACUACGAAAUCUUGAGAACGGGCGGUCGACUCGCCCCCGGGAGAUUUUUUCCUCGAGCAA [C11G U63A U70G]	≤ 0.026
CUCUCGGUAGACAAGUUGGUUUAAGGCGCGAGACUUUAAUUUAUCACUACGAAAUCUUGAGAUCGGGCGUUCGACUCGCCCCCGGGAGAUUUUUUCCUCGAGCAA [C11A A30G]	0.0331
CUCUCGGUAGGCAAGUUGGUUUAAGGCGCAAGACUUUAAUUUAUCACUACGAAAUCUUGAGAUCGAGCCUUCGACUCGCCCCCGGGAGAUUUUUUCCUCGAGCAA [C11G G66A G69C]	0.0424
CUCUCGGUAGGCAAGUUGGUUUAAGCCGCAAGACUUUAAUUUAUCACUACGAAAUCUUGAGAUCGGGCGUUCGACUCGCCCCCGGGAGAUUUUUUCCUCGAGCAA [C11G G26C]	0.359
CUCUCGGUAGACAAGUUGGUUUAAGGCGCAAGACUUUAAUUUAUCACUACGAAAUCUUGAAAUCGGGCGUUCGACUCGCCCCCGGGAGAUUUUUUCCUCGAGCAA [C11A G61A]	0.22
CUCUCGGUAGACAAGUUGGUUUAAGGCGCAAGACUUUAAUUUAUCACUACGAAAUCUAGAGAUCGGGCAUUCGACUCGCCCCCGGGAGAUUUUUUCCUCGAGCAA [C11A U58A G69A]	≤ 0.026
CUCUCGGUAGGCAAGUUGGUUUAAGGCGCAAGACUUUAAUUUAUCACUACGAAAUCUUAAGAUAGGGCGUUCGACUCGCCCCCGGGAGAUUUUUUCCUCGAGCAA [C11G G59A C64A]	≤ 0.026
CUCUCGGUAGGCAAGUUGGUUUAAGGCGCAGGACUUUAAUUUAUCACUACGAAAUCUUGAGAUCGGGCGUUCGACUCGCCCCCGGGAGAUUUUUUCCUCGAGCAA [C11G A31G]	≤ 0.026
CUCUCGGUAGGCAAGUUGGUUUAAGGCGCAUGACUUUAAUUUAUCACUACGAAAUCUUGAGAUCGGGCGUUCGACUCGCCCCCGGGAGAUUUUUUCCUCGAGCAA [C11G A31U]	≤ 0.026
CUCUCGGUAGGCAAUUUGGUUUAAGGCGCAAGACUUUAAUUUAUCACUACGAAAUCUUGAGAUCGGGCGUUCGACUCCCCCCCGGGAGAUUUUUUCCUCGAGCAA [C11G G15U G78C]	≤ 0.026
CUCUCGGUAGUCAAGUUGGUUUAAGGCGCAGGACUUUAAUUUAUCACUACGAAAUCUUGAGAUCGGGCGUUCGACUGGCCCCCGGGAGAUUUUUUCCUCGAGCAA [C11U A31G C77G]	≤ 0.026
